Measured values published in ChEMBL document CHEMBL1155459, “On-bead screening of a combinatorial fumaric acid derived peptide library yields antiplasmodial cysteine protease inhibitors with unusual peptide sequences” (J Med Chem, 2009).
Peptide text beside a SMILES is read from it.

Experiments:
[1] = biological target: Rhodesain (Trypanosoma brucei rhodesiense) (UniProt Q95PM0); test: Inhibition of Trypanosoma brucei rhodesiense rhodesain after 12 hrs by fluorescence spectroscopy-based on-bead assay; parameters: concentration or dose not given beside the values; conditions: concentration not given here
Chain of Rhodesain (Trypanosoma brucei rhodesiense) (Q95PM0 1-450): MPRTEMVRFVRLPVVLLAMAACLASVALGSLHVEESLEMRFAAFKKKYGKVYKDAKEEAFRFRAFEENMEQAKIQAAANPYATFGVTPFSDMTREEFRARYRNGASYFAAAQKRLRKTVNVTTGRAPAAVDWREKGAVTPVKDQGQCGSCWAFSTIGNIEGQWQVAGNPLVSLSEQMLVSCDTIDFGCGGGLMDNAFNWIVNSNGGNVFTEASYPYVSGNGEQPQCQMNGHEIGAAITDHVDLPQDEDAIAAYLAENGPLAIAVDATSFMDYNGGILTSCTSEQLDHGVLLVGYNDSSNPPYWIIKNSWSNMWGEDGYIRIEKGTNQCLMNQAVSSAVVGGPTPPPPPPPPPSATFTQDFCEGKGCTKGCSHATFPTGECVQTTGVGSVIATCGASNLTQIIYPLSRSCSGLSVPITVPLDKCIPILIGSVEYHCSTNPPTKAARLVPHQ
Procedure, shortened: (§1)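 Library members on resin (PEGA, theoretical loading 0.40 mmol/g; added as DMSO suspension, 0.64 mM final inhibitor) preincubated with enzyme 12 h, then Cbz-Phe-Arg-AMC 40 μM added; AMC release followed by fluorescence (ex 380/em 460 nm). Kinetics compared with inhibitor-free amino-PEGA resin.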

[2] = Inhibition of Plasmodium falciparum falcipain-2 after 12 hrs by fluorescence spectroscopy-based on-bead assay; parameters: concentration or dose not given beside the values; conditions: concentration not given here; procedure, shortened: as §1

Structure (SMILES) | inhibition [1] | inhibition [2]
CC(C)[C@H](NC(=O)[C@@H](NC(=O)[C@@H](NC(=O)[C@H](CC(N)=O)NC(=O)/C=C/C(=O)NCC(=O)NCC(=O)N[C@@H](Cc1ccccc1)C(=O)O)c1ccccc1)C(C)C)C(N)=O (HELM PEPTIDE1{[O=C(/C=C/C(=O)[*:2])NCC(=O)NCC(=O)N[C@@H](Cc1ccccc1)C(=O)O].N.[Phg].V.V.[am]}$$$$V2.0) | 45% | 50%
CC(C)[C@H](NC(=O)[C@H](C)NC(=O)[C@H](Cc1ccccc1)NC(=O)[C@H](CCC(N)=O)NC(=O)/C=C/C(=O)NCC(=O)NCC(=O)N[C@@H](Cc1ccccc1)C(=O)O)C(N)=O (HELM PEPTIDE1{[O=C(/C=C/C(=O)[*:2])NCC(=O)NCC(=O)N[C@@H](Cc1ccccc1)C(=O)O].Q.F.A.V.[am]}$$$$V2.0) | 41% | 54%
CC(C)C[C@H](NC(=O)[C@H](Cc1ccccc1)NC(=O)[C@H](CCC(N)=O)NC(=O)/C=C/C(=O)NCC(=O)NCC(=O)N[C@@H](Cc1ccccc1)C(=O)O)C(=O)N[C@H](C(N)=O)C(C)C (HELM PEPTIDE1{[O=C(/C=C/C(=O)[*:2])NCC(=O)NCC(=O)N[C@@H](Cc1ccccc1)C(=O)O].Q.F.L.V.[am]}$$$$V2.0) | 57% | 62%
CC(C)[C@H](NC(=O)[C@@H](NC(=O)[C@H](Cc1ccccc1)NC(=O)[C@H](CCC(N)=O)NC(=O)/C=C/C(=O)NCC(=O)NCC(=O)N[C@@H](Cc1ccccc1)C(=O)O)C(C)C)C(N)=O (HELM PEPTIDE1{[O=C(/C=C/C(=O)[*:2])NCC(=O)NCC(=O)N[C@@H](Cc1ccccc1)C(=O)O].Q.F.V.V.[am]}$$$$V2.0) | 42% | 51%
CC[C@H](C)[C@H](NC(=O)[C@H](CCC(N)=O)NC(=O)/C=C/C(=O)NCC(=O)NCC(=O)N[C@@H](Cc1ccccc1)C(=O)O)C(=O)N[C@@H](C)C(=O)N[C@H](C(N)=O)C(C)C (HELM PEPTIDE1{[O=C(/C=C/C(=O)[*:2])NCC(=O)NCC(=O)N[C@@H](Cc1ccccc1)C(=O)O].Q.I.A.V.[am]}$$$$V2.0) | 38% | 38%
CC[C@H](C)[C@H](NC(=O)[C@H](CCC(N)=O)NC(=O)/C=C/C(=O)NCC(=O)NCC(=O)N[C@@H](Cc1ccccc1)C(=O)O)C(=O)N[C@@H](CC(C)C)C(=O)N[C@H](C(N)=O)C(C)C (HELM PEPTIDE1{[O=C(/C=C/C(=O)[*:2])NCC(=O)NCC(=O)N[C@@H](Cc1ccccc1)C(=O)O].Q.I.L.V.[am]}$$$$V2.0) | 52% | 44%
CC[C@H](C)[C@H](NC(=O)[C@H](CCC(N)=O)NC(=O)/C=C/C(=O)NCC(=O)NCC(=O)N[C@@H](Cc1ccccc1)C(=O)O)C(=O)N[C@H](C(=O)N[C@H](C(N)=O)C(C)C)C(C)C (HELM PEPTIDE1{[O=C(/C=C/C(=O)[*:2])NCC(=O)NCC(=O)N[C@@H](Cc1ccccc1)C(=O)O].Q.I.V.V.[am]}$$$$V2.0) | 37% | 30%
CC(C)C[C@H](NC(=O)[C@H](CCC(N)=O)NC(=O)/C=C/C(=O)NCC(=O)NCC(=O)N[C@@H](Cc1ccccc1)C(=O)O)C(=O)N[C@@H](C)C(=O)N[C@H](C(N)=O)C(C)C (HELM PEPTIDE1{[O=C(/C=C/C(=O)[*:2])NCC(=O)NCC(=O)N[C@@H](Cc1ccccc1)C(=O)O].Q.L.A.V.[am]}$$$$V2.0) | 38% | 40%
CC(C)C[C@H](NC(=O)[C@H](CCC(N)=O)NC(=O)/C=C/C(=O)NCC(=O)NCC(=O)N[C@@H](Cc1ccccc1)C(=O)O)C(=O)N[C@@H](CC(C)C)C(=O)N[C@H](C(N)=O)C(C)C (HELM PEPTIDE1{[O=C(/C=C/C(=O)[*:2])NCC(=O)NCC(=O)N[C@@H](Cc1ccccc1)C(=O)O].Q.L.L.V.[am]}$$$$V2.0) | 69% | 42%
CC(C)C[C@H](NC(=O)[C@H](CCC(N)=O)NC(=O)/C=C/C(=O)NCC(=O)NCC(=O)N[C@@H](Cc1ccccc1)C(=O)O)C(=O)N[C@H](C(=O)N[C@H](C(N)=O)C(C)C)C(C)C (HELM PEPTIDE1{[O=C(/C=C/C(=O)[*:2])NCC(=O)NCC(=O)N[C@@H](Cc1ccccc1)C(=O)O].Q.L.V.V.[am]}$$$$V2.0) | 54% | 54%
